# In the library only some 5.3% were active in any assay of this set; here they are far more common.
# Mdm2-MdmX inh: inhibitors of human Mdm2-MdmX association, primary screen, cell-based, luminescence, split luciferase, SaOS-2, uHTS; inhibition, % at 8 µM; AID 485346, 2010; 330,000 compounds, 3% hits; SaOS-2 split-luciferase Mdm2/MdmX complementation; Protein Mdm4 (Homo sapiens) + E3 ubiquitin-protein ligase Mdm2 (Homo sapiens), …;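 active means inhibition of at least 50% at 8 µM in the primary screen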
# T cruzi inh: inhibitors of intracellular T. cruzi growth, primary screen, luminescence, NIH3T3 host cells | T. cruzi beta-gal in NIH3T3, 90 h | inhibition, % (test concentration not listed) | 300,000 compounds, 1.4% hits;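 active means mean inhibition across valid replicates above about 55%, limit read from the data; inconclusive means mean below that limit but half or more replicates reach it; inactive means mean below it, under half of replicates reach it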;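 further: signal also drops with host cell toxicity which is not excluded here; 0% = plate median of DMSO wells and 100% = zero luminescence signal; higher percent means less beta-gal luminescence so fewer parasites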
#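 compound dosing = single 50 nL compound addition per well in DMSO | material = NIH/3T3 host cells with β-galactosidase reporter T. cruzi | input = 5,000 host fibroblasts per well | timing = ≥90 h infection period, 3 h prior cell attachment | read-out basis = percent inhibition of parasite-derived β-gal signal | detection = GalScreen β-gal luminescence, detergent lysis, 60 min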
# CSC inhib: cancer stem cell viability inhibitors, primary screen, luminescence; cancer stem cell-like cells viability; inhibition, % at 7.5 µM; 300,000 compounds, 1.1% hits; AID 2717, 2010; in the data active means inhibition above about 75%; inconclusive means no clear call, values can overlap the other calls; tested in HMLE shEcad cells
# Beta apoptosis: inhibitors of cytokine-induced beta cell apoptosis, primary screen, luminescence. protection from apoptosis, % (test concentration not listed). AID 435005, 2010. INS-1E cytokine-induced death, ATP luminescence, 48 h; percent of positive-control rescue, neutral wells zero. 300,000 compounds, 0.8% hits;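 active means Every replicate reaches about 75%, or at least half do and their mean reaches it too, limit read from the data; inconclusive means At least half of replicates reach the limit but their mean does not; inactive means Under half of replicates reach the limit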;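 further: 0% = cytokine-treated negative control wells and 100% = positive control rescue; higher means more ATP so stronger rescue from cytokine killing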
# NLRP3 yeast inh: NALP3 inflammasome inhibitors in reconstituted yeast, primary screen, luminescence, uHTS | inhibition, % at 10 µM | AID 2825, 2010 | Yeast reconstituted NLRP3/ASC/caspase-1, beta-gal luminescence, 24 h | 330,000 compounds, 0.39% hits;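 active means inhibition of 50% or more; inactive means inhibition below 50%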;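 further: plate controls were induced DMSO wells for no effect and uninduced yeast grown without galactose for full effect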
# Calb FLC: C. albicans growth inhibition with fluconazole, primary screen, CaCi-2 strain, Alamar Blue fluorescence; C. albicans CaCi-2 (fluconazole-resistant clinical isolate) + fluconazole, 48 h; growth inhibition, % (concentration not given with the values); 300,000 compounds, 0.57% hits; AID 1979, 2009;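 active means growth inhibition above about 58% in most replicates, limit read from the data, passing the limit was not always enough; inconclusive means exactly half the replicates above a set limit; inactive means most replicates below a set limit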;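 further: all wells also contain fluconazole at 8 µg/ml as a sub-toxic cotreatment; 0% = median of DMSO wells and 100% = median of geldanamycin control wells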
# Mdm2 MdmX conf: Mdm2-MdmX complex disruptors, retested hits, confirmation, luminescence, single concentration; shares compounds with Mdm2-MdmX inh; Mdm2-MdmX binding, luminescent assay; inhibition, % at 8 µM; 10,000 compounds, 55% hits; AID 489028, 2010; in the data active means inhibition above about 40%
# Full FLuc ctr: full-length luciferase signal inhibition, confirmation, counter-screen for Mdm2/MdmX interaction inhibitor project, cell-based, single concentration, SaOS-2; shares compounds with Mdm2-MdmX inh; 6,200 compounds, 77% hits; inhibition, % at 8 µM; SaOS-2 full-length luciferase counterscreen, luminescence;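 active means mean inhibition at 8 µM reaching about 37%, which flags the compound as non-specific, limit read from the data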;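 further: p53-null SaOS-2 cells with luciferase driven by a doxycycline-inducible promoter; compound on cells about two nights before reading with doxycycline added after day one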
# Active calls of the source: *; ? = inconclusive; nt = no result given; + = active, no number.
SMILES,Mdm2-MdmX inh,T cruzi inh,CSC inhib,Beta apoptosis,NLRP3 yeast inh,Calb FLC,Mdm2 MdmX conf,Full FLuc ctr
C[C@H](CO)N1C[C@H](C)[C@H](CN(C)Cc2ccc(-c3ccccc3)cc2)Oc2ccc(NS(=O)(=O)c3ccccc3)cc2CC1=O,85*,nt,97*,-5,6,nt,9,nt
COc1ccc(/C=C2\SC(=S)N(Cc3cccnc3)C2=O)cc1C,59*,-5,80*,-3,8,-3,32,nt
Cn1nc(-c2ccc(Cl)cc2)cc1NC(=O)Nc1ccccc1,9,3,10,-5,7,-10,nt,nt
Cc1cc(C)cc(OCC(O)CN2CCC(CN3C(=O)c4cccc5cccc(c45)C3=O)CC2)c1 (centres undefined),69*,57*,24,78*,17,6,37,74*
CC1(C(=O)Nc2nccs2)Cc2ccccc2C(=O)O1 (centres undefined),-9,-1,3,0,9,-2,nt,nt
COc1ccc(NC(=O)c2sc3ncnc(N4CCN(c5ccccn5)CC4)c3c2C)cc1Cl,57*,35,11,nt,20,-1,-5,nt
CCCCCc1cc(=O)oc2c(C(CCN3CCCC(C)C3)c3ccc(N(C)C)cc3)c(OC)cc(OC)c12 (centres undefined),96*,38,109*,63,25,-2,27,nt
COc1cccc(-c2cc(C(=O)Nc3ccc4c(c3)OCO4)no2)c1,16,4,47,nt,10,-8,nt,nt
O=C(C[C@H]1C/C=C/CC[C@@H](Cc2ccc(F)cc2)C(=O)OC[C@H](c2ccccc2)NC1=O)NCCO,4,nt,-11,3,22,nt,nt,nt
COc1ccc(/C=C/C(=O)OCC(=O)c2ccc3c(c2)NC(=O)CO3)cc1,92*,5,-1,1,-5,-10,13,nt
S=c1[nH]nc(-c2ccccc2)n1/N=C/c1ccc(-c2ccccc2Cl)o1,90*,3,102*,7,9,28,90*,54*
Cc1ccc(/C=C2\SC(=S)N(CCCC(=O)N3CCOCC3)C2=O)cc1,56*,-10,-6,-4,14,2,40,30
C(=C\c1ccccc1)/CSc1nnc(-c2ccccn2)n1Cc1ccco1,59*,-5,52,12,1,-2,49*,87*
Cc1cc([N+](=O)[O-])nn1CC(=O)Nc1c(C)n(C)n(-c2ccccc2)c1=O,6,-6,-10,-8,1,-3,nt,nt
CCc1ccc(NC(=O)CSc2nc3ccccc3c(=O)n2CCCN2CCC(C)CC2)cc1,86*,25,23,9,12,-16,49*,36*
Cn1c(=O)c2c(nc(SCCN3CCOCC3)n2Cc2ccc(F)cc2)n(C)c1=O,-52,-5,2,-4,20,0,nt,nt
Cc1ccc(C(=O)Nc2ccccc2N2CCCCC2)cc1,-18,7,nt,nt,18,-9,nt,nt
NC(=O)c1sc2nc3c(c(-c4ccco4)c2c1N)CCCC3,61*,2,-7,-11,22,16,67*,37*
COc1cccc(/C=C2\SC(=S)N(CCCC(=O)Nc3cc(C)on3)C2=O)c1,52*,-4,4,4,10,0,58*,70*
CCOC(=O)c1ccc(NC(=S)N(CCCN(CC)CC)Cc2ccco2)cc1,0,7,53,-18,14,-6,nt,nt
O=C(Nc1nc(-c2ccccn2)cs1)C1CCCC1,-20,-18,9,6,11,54,nt,nt
Cc1ccc(-c2c[n+](CC(=O)Nc3ccc(C)cc3C)c3n2CCC3)cc1,32,4,-2,nt,19,-12,nt,nt
CN(CC(=O)Nc1ccccc1Cl)C(=O)COC(=O)c1ccc(Cl)nc1,21,-5,-12,-5,8,-1,nt,nt
N#CC1=C(N)N2C(=C(C#N)C1c1cccc(Br)c1)Nc1ccccc12 (centres undefined),100*,-3,58,100*,-14,-8,44*,40*
Cn1c(=O)n(CCOc2ccccc2Cl)c2ccccc21,-2,5,11,2,20,10,nt,nt
SMILES,Mdm2-MdmX inh,T cruzi inh,CSC inhib,Beta apoptosis,NLRP3 yeast inh,Calb FLC,Mdm2 MdmX conf,Full FLuc ctr
CCS(=O)(=O)Nc1ccc(C2=NN(C(=O)c3ccccc3)C(c3cccs3)C2)cc1 (centres undefined),31,23,9,-15,-2,13,nt,nt
CCCCCn1c(N2CCC(Cc3ccccc3)CC2)nc2c1c(=O)[nH]c(=O)n2C,58*,57*,118*,20,26,-10,5,nt
Cc1ccc(SCC2(O)CCN(S(=O)(=O)c3ccc(Cl)cc3)CC2)cc1,-3,11,52,2,24,35,nt,nt
C=CCc1cccc(/C=N/NC(=O)CNc2cccc3ccccc23)c1O,71*,38,64,nt,24,92*,66*,39*
COc1ccc(NS(=O)(=O)c2cccc(NC(=O)c3ccc(S(=O)(=O)N4CCCCCC4)cc3)c2)cc1,53*,-5,nt,100*,20,-25,33,nt
COc1ccccc1-n1c(=O)c(C#N)c(-c2ccc([N+](=O)[O-])cc2)c2cc(C(=O)c3cc(F)ccc3O)cnc21,13,42,-2,12,17,-3,nt,nt
COc1ccc(C(=O)OCn2nnc3ccccc3c2=O)cc1,16,-4,-18,-3,36,-5,nt,nt
N#Cc1nc(-c2ccc(OCc3ccc(Cl)cc3)cc2)oc1N1CCOCC1,55*,-9,8,14,-10,7,22,nt
CCCN(c1ccc(OCC)cc1)c1ncnc2nc[nH]c12,46,12,-7,-3,5,0,nt,nt
COc1cc(OC)c2c(-c3ccccc3)cc(=O)oc2c1C(CC(=O)N1CCCC1)c1ccc2c(c1)OCO2 (centres undefined),-3,15,5,2,10,2,nt,nt
CCOC(=O)C1(Cc2cccc(Cl)c2)CCCN(C(=O)c2cc(CC)on2)C1 (centres undefined),-20,10,6,-4,18,-1,nt,nt
CC(C)(C)OC(=O)NCCCC[C@H](NC(=O)c1[nH]cnc1C(=O)Nc1ccc(CNC(=O)OC(C)(C)C)cc1)C(=O)OC(C)(C)C,87*,nt,-20,27,6,nt,47*,75*
Clc1ccc(-c2cc(-c3ccccc3)on2)cc1,-183,nt,-5,-1,18,nt,nt,nt
